Assay results published in ChEMBL document CHEMBL5653630, “Activation of the p53-MDM4 regulatory axis defines the anti-tumour response to PRMT5 inhibition through its role in regulating cellular splicing” (Sci Rep, 2018).
Activity calls are given as the source filed them. The calls are words filed in the database; no cut-off is given here.

Key:
Type in all cases: functional
Z-138 = test: Induction of cell cycle arrest in human Z138 cells assessed as accumulation of cells at G1 phase cells incubated for 1 to 10 days by propidium iodide staining based flow cytometric analysis; conditions: dose <= 1000.0 nM, time 1-10 day
MDA-MB-468 = test: Induction of cell cycle arrest in human MDA-MB-468 cells assessed as decrease in 2n cell population measured upto 5000 nM measured for 2 to 7 days by propidium iodide staining based flow cytometric analysis; conditions: time 2-7 day
NCI-H295R = test: Antiproliferative activity against human NCI-H295R cells assessed as cell growth inhibition incubated for 10 days; conditions: 240 h, time 10 day
C-4-II = test: Antiproliferative activity against human C-4-II cells assessed as cell growth inhibition incubated for 10 days; conditions: 240 h, time 10 day
Outline: (§1)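 Cells kept in RPMI-1640 with 10% FBS, 2 mM L-alanyl-L-glutamine and 1 mM Na pyruvate (or a special medium) at 37°C, 5% CO2. Compound added 24 h after seeding, 10 concentrations in 3.16-fold dilution, 0.1% DMSO final. Medium replaced and cells re-dosed at 168 h; 240 h incubation. Nuclei fixed, dye-stained and imaged. gIC50 = growth midway between untreated and time-zero cell counts, from a 4-parameter fit.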

BV-173 = test: Antiproliferative activity against human BV-173 cells assessed as cell growth inhibition incubated for 10 days; conditions: BV-173, 240 h, time 10 day; outline: as §1
LS174T = test: Antiproliferative activity against human LS174T cells assessed as cell growth inhibition incubated for 10 days; conditions: 240 h, time 10 day
COLO 320DM = test: Antiproliferative activity against human Colo 320DM cells assessed as cell growth inhibition incubated for 10 days; conditions: 240 h, time 10 day
Outline: (§2)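 Outsourced panel run in 384-well plates. Cells were grown in RPMI-1640/10% FBS or a special medium at 37°C, 5% CO2. Compound was added 24 h after seeding as a 10-point, 3.16-fold series in 0.1% DMSO. Medium was refreshed and cells re-dosed at 168 h, with a time-zero plate kept. At 240 h cells were fixed, nuclei stained and imaged. gIC50 is growth midway between untreated and time zero, from a 4-parameter fit.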

RL95-2 = test: Antiproliferative activity against human RL95-2 cells assessed as cell growth inhibition incubated for 10 days; conditions: RL95-2, 240 h, time 10 day
SNU-16 = test: Antiproliferative activity against human SNU-16 cells assessed as cell growth inhibition incubated for 10 days; conditions: SNU-16, 240 h, time 10 day
SW1783 = test: Antiproliferative activity against human SW1783 cells assessed as cell growth inhibition incubated for 10 days; conditions: SW1783, 240 h, time 10 day
RPMI-6666 = test: Antiproliferative activity against human RPMI-6666 cells assessed as cell growth inhibition incubated for 10 days; conditions: RPMI-6666, 240 h, time 10 day
SW1463 = test: Antiproliferative activity against human SW1463 cells assessed as cell growth inhibition incubated for 10 days; conditions: SW1463, 240 h, time 10 day
HLE = test: Antiproliferative activity against human HLE cells assessed as cell growth inhibition incubated for 10 days; conditions: 240 h, time 10 day; outline: as §2
SH-4 = test: Antiproliferative activity against human SH-4 cells assessed as cell growth inhibition incubated for 10 days; conditions: SH-4, 240 h, time 10 day
MeWo = test: Antiproliferative activity against human MeWo cells assessed as cell growth inhibition incubated for 10 days; conditions: 240 h, time 10 day
CHP-212 = test: Antiproliferative activity against human CHP-212 cells assessed as cell growth inhibition incubated for 10 days; conditions: CHP-212, 240 h, time 10 day; outline: as §1
SK-MES-1 = test: Antiproliferative activity against human SK-MES-1 cells assessed as cell growth inhibition incubated for 10 days; conditions: SK-MES-1, 240 h, time 10 day
A549 = test: Antiproliferative activity against human A549 cells assessed as cell growth inhibition incubated for 10 days; conditions: A549, 240 h, time 10 day; outline: as §1
HPAF-II = test: Antiproliferative activity against human HPAF-II cells assessed as cell growth inhibition incubated for 10 days; conditions: 240 h, time 10 day; outline: as §2
HuP-T4 = test: Antiproliferative activity against human HuP-T4 cells assessed as cell growth inhibition incubated for 10 days; conditions: HuP-T4, 240 h, time 10 day
Outline: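 Cells grown at 37°C under 5% CO2 in RPMI-1640 with 10% FBS, 2 mM L-alanyl-L-glutamine and 1 mM pyruvate (or a special medium), then seeded in 384-well plates. Compound was added 24 h later as a 10-point, 3.16-fold series in 0.1% DMSO final. Medium was replaced and cells re-dosed at 168 h; 240 h total. Nuclear-dye imaging gave cell counts, with a time-zero plate. gIC50 is growth halfway to time zero, from a 4-parameter fit.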

CWR22R = test: Antiproliferative activity against human 22Rv1 cells assessed as cell growth inhibition incubated for 10 days; conditions: 22Rv1, 240 h, time 10 day; outline: as §1
Y79 = test: Antiproliferative activity against human Y79 cells assessed as cell growth inhibition incubated for 10 days; conditions: Y79, 240 h, time 10 day
RD = test: Antiproliferative activity against human RD cells assessed as cell growth inhibition incubated for 10 days; conditions: 240 h, time 10 day
DMS-114 = test: Antiproliferative activity against human DMS-114 cells assessed as cell growth inhibition incubated for 10 days; conditions: DMS-114, 240 h, time 10 day; outline: as §2
BHT-101 = test: Antiproliferative activity against human BHT-101 cells assessed as cell growth inhibition incubated for 10 days; conditions: BHT-101, 240 h, time 10 day; outline: as §1

## CC(=O)N1CCC(Nc2cc(C(=O)NC[C@H](O)CN3CCc4ccccc4C3)ncn2)CC1 [PEMRAMETOSTAT]
Z-138
  Activity: Dose-Dependent Effect
MDA-MB-468
  Activity: inactive

## O=C(NC[C@H](O)CN1CCc2ccccc2C1)c1ccnc(NC2CCC2)c1
NCI-H295R
  GI50: 10000 nM
C-4-II
  GI50: 266 nM
BV-173
  GI50: 10.6 nM
LS174T
  GI50: 170 nM
COLO 320DM
  GI50: 82.5 nM
RL95-2
  GI50: 218 nM
SNU-16
  GI50: 34.4 nM
SW1783
  GI50: 389 nM
RPMI-6666
  GI50: 748 nM
SW1463
  GI50: 770 nM
HLE
  GI50: 174 nM
SH-4
  GI50: 75.2 nM
MeWo
  GI50: 249 nM
CHP-212
  GI50: 24 nM
SK-MES-1
  GI50: 807 nM
A549
  GI50: 80.9 nM
HPAF-II
  GI50: 154 nM
HuP-T4
  GI50: 84.9 nM
CWR22R
  GI50: 2480 nM
Y79
  GI50: 113 nM
RD
  GI50: 639 nM
DMS-114
  GI50: 1010 nM
BHT-101
  GI50: 214 nM
